ChEMBL document CHEMBL1152452, “Modifications incorporated in CpG motifs of oligodeoxynucleotides lead to antagonist activity of toll-like receptors 7 and 9” (2009)
Active and inactive are the calls of the source.

Tests used:
Mus musculus [1] = experiment: Immunostimulatory activity in C57BL/6 mouse assessed as induction of IL12 level in serum at 2 mg/kg, sc after 2 hrs by sandwich ELISA; type: functional, organism-based; set-up: dose 2 mg/kg
Method in brief: (§1)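 Female C57BL/6 mice, 5–6 weeks old, n = 3, received a single 2 mg/kg subcutaneous ODN injection in the right flank. Blood was taken by retro-orbital bleeding 2 h later. Naive mice served as baseline. Representative of three experiments.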

Splenocyte [2] = experiment: Immunostimulatory activity in C57BL/6 mouse splenocytes assessed as induction of IL6 secretion after 24 hrs by sandwich ELISA; type: functional, cell-based
Method in brief: (§2)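 C57BL/6 splenocytes (mice 5–8 weeks) at 5 × 10^6 cells/mL in RPMI complete medium. ODNs dissolved in PBS were added and the cells incubated at 37 °C for 24 h. Supernatant IL-12 or IL-6 was measured by sandwich ELISA. Runs were done two or three times, in duplicate per concentration.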

[3] = biological target: T1, Toll-like receptor 9 (Mus musculus) (UniProt Q9EQU3); experiment: Activation of mouse TLR9 expressed in HEK293 cells assessed as NF-kappaB level at 1 ug/mL after 18 hrs by reporter gene assay; type: cell-based
T1 sequence (whole entry): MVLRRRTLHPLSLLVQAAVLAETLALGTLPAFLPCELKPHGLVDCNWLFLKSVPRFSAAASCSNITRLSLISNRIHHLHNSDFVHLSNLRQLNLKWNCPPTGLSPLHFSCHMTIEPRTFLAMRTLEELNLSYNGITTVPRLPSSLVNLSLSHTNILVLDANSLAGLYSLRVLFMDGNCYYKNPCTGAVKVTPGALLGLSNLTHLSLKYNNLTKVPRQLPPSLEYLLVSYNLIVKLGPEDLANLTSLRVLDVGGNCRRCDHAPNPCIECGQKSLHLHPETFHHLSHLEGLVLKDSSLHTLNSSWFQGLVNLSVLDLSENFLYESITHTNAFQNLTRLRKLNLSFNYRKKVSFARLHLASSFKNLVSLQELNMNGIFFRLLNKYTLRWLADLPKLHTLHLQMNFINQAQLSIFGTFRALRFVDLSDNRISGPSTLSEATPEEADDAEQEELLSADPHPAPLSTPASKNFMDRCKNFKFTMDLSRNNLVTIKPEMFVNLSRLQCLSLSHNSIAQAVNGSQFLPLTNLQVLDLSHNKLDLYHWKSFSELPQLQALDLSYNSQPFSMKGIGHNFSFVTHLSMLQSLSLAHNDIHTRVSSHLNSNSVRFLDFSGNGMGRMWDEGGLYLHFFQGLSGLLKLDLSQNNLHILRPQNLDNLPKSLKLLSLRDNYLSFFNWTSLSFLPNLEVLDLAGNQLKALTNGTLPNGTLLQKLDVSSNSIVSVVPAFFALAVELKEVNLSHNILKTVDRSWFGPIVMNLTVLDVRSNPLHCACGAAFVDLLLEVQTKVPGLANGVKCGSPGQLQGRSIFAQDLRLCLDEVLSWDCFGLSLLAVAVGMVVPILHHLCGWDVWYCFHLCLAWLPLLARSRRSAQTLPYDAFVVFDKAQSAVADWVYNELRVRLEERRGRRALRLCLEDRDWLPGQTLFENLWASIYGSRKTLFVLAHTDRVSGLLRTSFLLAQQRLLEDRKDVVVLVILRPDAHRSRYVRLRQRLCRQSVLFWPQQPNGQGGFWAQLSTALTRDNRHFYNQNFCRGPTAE
Method in brief: (§3)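 HEK293 cells stably expressing mouse TLR9 were transiently transfected with a SEAP reporter for 6 h, then stimulated with ODN at 0.1, 0.3 or 1 μg/mL for 18 h. Reporter expression is given as fold change in NF-κB activity over medium. Representative of two independent experiments.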

[4] = biological target: T1, Toll-like receptor 9 (Mus musculus); experiment: Activation of mouse TLR9 expressed in HEK293 cells assessed as NF-kappaB level at 0.1 ug/mL after 18 hrs by reporter gene assay; type: cell-based; method in brief: as §3
Mus musculus [5] = experiment: Immunostimulatory activity in C57BL/6 mouse assessed as induction of MCP1 level in serum at 2 mg/kg, sc after 2 hrs by Luminex multiplex assay; type: functional, organism-based; set-up: dose 2 mg/kg; method in brief: as §1
Mus musculus [6] = experiment: Immunostimulatory activity in C57BL/6 mouse assessed as induction of TNFalpha level in serum at 2 mg/kg, sc after 2 hrs by Luminex multiplex assay; type: functional, organism-based; set-up: dose 2 mg/kg; method in brief: as §1
Splenocyte [7] = experiment: Immunostimulatory activity in C57BL/6 mouse splenocytes assessed as induction of IL12 secretion after 24 hrs by sandwich ELISA; type: functional, cell-based; method in brief: as §2
Mus musculus [8] = experiment: Immunostimulatory activity in C57BL/6 mouse assessed as induction of MIP-1alpha level in serum at 2 mg/kg, sc after 2 hrs by Luminex multiplex assay; type: functional, organism-based; set-up: dose 2 mg/kg; method in brief: as §1
Mus musculus [9] = experiment: Immunostimulatory activity in C57BL/6 mouse assessed as induction of KC level in serum at 2 mg/kg, sc after 2 hrs by Luminex multiplex assay; type: functional, organism-based; set-up: dose 2 mg/kg; method in brief: as §1
[10] = biological target: T1, Toll-like receptor 9 (Mus musculus); experiment: Activation of mouse TLR9 expressed in HEK293 cells assessed as NF-kappaB level at 0.3 ug/mL after 18 hrs by reporter gene assay; type: cell-based; method in brief: as §3
J774 = experiment: Activation of NF-kappaB in mouse J774 cells at 0.5 ug/ml after 1 hr by EMSA; type: cell-based
Method in brief: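 Murine J774 macrophages in DMEM with 10% FBS and antibiotics, plated at 5×10^6 cells/well. ODNs were given alone or together for 1 h. For inhibition, the agonist ODN at 0.5 μg/mL was co-incubated with the modified ODN at 2.5 μg/mL. Nuclear extracts were resolved by EMSA on native polyacrylamide gels and read by autoradiography.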

Mus musculus [11] = experiment: Immunostimulatory activity in C57BL/6 mouse assessed as induction of IL10 level in serum at 2 mg/kg, sc after 2 hrs by Luminex multiplex assay; type: functional, organism-based; set-up: dose 2 mg/kg; method in brief: as §1

Measured: Activity

Cc1cn([C@H]2C[C@H](OP(=O)(S)OC[C@H]3O[C@@H](n4ccc(N)nc4=O)C[C@@H]3OP(=O)(S)OC[C@H]3O[C@@H](n4cc(C)c(=O)[nH]c4=O)C[C@@H]3OP(=O)(S)OC[C@H]3O[C@@H](n4cnc5c(=O)[nH]c(N)nc54)C[C@@H]3OP(=O)(S)OC[C@H]3O[C@@H](n4cc(C)c(=O)[nH]c4=O)C[C@@H]3O)[C@@H](COP(=O)(S)O[C@H]3C[C@H](n4ccc(N)nc4=O)O[C@@H]3COP(=O)(S)O[C@H]3C[C@H](n4cc(C)c(=O)[nH]c4=O)O[C@@H]3COP(=O)(S)O[C@H]3C[C@H](n4cc(C)c(=O)[nH]c4=O)O[C@@H]3COP(=O)(S)O[C@H]3C[C@H](n4cnc5c(=O)[nH]c(N)nc54)O[C@@H]3COP(=O)(S)O[C@H]3C[C@H](n4ccc(N)nc4=O)O[C@@H]3COP(=O)(S)O[C@H]3C[C@H](n4cnc5c(N)ncnc54)O[C@@H]3COP(=O)(S)O[C@H]3C[C@H](n4cnc5c(=O)[nH]c(N)nc54)O[C@@H]3COP(=O)(S)O[C@H]3C[C@H](n4cc(C)c(=O)[nH]c4=O)O[C@@H]3COP(=O)(S)O[C@H]3C[C@H](n4ccc(N)nc4=O)O[C@@H]3COP(=O)(S)O[C@H]3C[C@H](n4cc(C)c(=O)[nH]c4=O)O[C@@H]3COP(=O)(S)O[C@H]3C[C@H](n4cnc5c(N)ncnc54)O[C@@H]3COP(=O)(S)O[C@H]3C[C@H](n4cc(C)c(=O)[nH]c4=O)O[C@@H]3COP(=O)(S)O[C@H]3C[C@H](n4ccc(N)nc4=O)O[C@@H]3CO)O2)c(=O)[nH]c1=O (some centres not stated)
active: Mus musculus [1] | Splenocyte [2] Dose-dependent effect | [3] | [4] | Mus musculus [5] | Mus musculus [6] | Splenocyte [7] Dose-dependent effect | Mus musculus [8] | Mus musculus [9] | [10] | J774 | Mus musculus [11]
